GASC1 inh: inhibitors of human demethylase GASC-1 KDM4C. GST-KDM4C 2-372, H3K9me3 peptide, LANCE TR-FRET. AID 720574. Q9H3R0. inhibition, % at 12.5 µM. 96,000 tested, 0.15% active;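 active means mean replicate inhibition above about 25%, with at least 55% of replicates also reaching it, limit read from the data, passing the limit was not always enough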
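Material: GST-tagged GASC-1 (JMJD2C) catalytic fragment, aa 2-372 / Quantity: enzyme final amount 10 nM / Medium: HEPES buffer, pH 7.5, plus ascorbate / Doses: one test concentration per compound / Incubation: 30 min reaction, 60 min detection, RT / Measured by: LANCE TR-FRET / Read-out: inhibition from TR-FRET ratio decrease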
Pf Dd2 growth: P. falciparum Dd2 growth inhibition; SYBR Green, 72 h; hits give low values; activity change, % at 10 µM; 94,000 tested, 2.3% active; in the data active means activity change below about -80%
T cruzi growth-1: blocks T. cruzi growth in NIH3T3 culture | T. cruzi beta-gal in NIH3T3, GalScreen luminescence, 90 h | inhibition, % at 8.34 µM | 77,000 tested, 5.9% active | AID 624255;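 active means mean inhibition above about 93%, with at least 55% of replicates each passing it, limit read from the data, passing the limit was not always enough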
IDH1 mut inh: inhibitors of human IDH1 R132H; 70,000 tested, 0.18% active; inhibition, % at 10 µM; IDH1 R132H reductase, diaphorase/resazurin fluorescence, 60 min; O75874; in the data active means inhibition above about 34%;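 further: 0% = DMSO and 100% = no enzyme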
T cruzi growth-2: blocks T. cruzi growth in NIH3T3 host cells | shares compounds with T cruzi growth-1 | T. cruzi beta-gal in NIH3T3, GalScreen luminescence, 90 h | inhibition, % at 8.35 µM | 5,600 tested, 72% active;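 active means mean replicate inhibition above about 95% and at least 55% of replicates individually reaching it, limit read from the data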
T cruzi growth-3: Trypanosoma cruzi proliferation inhibition | shares compounds with T cruzi growth-1 | T. cruzi beta-gal in NIH3T3, GalScreen luminescence, 90 h | inhibition, % at 2.09 µM | 5,600 tested, 21% active;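 active means mean inhibition above about 95%, with at least 55% of replicates also reaching it, limit read from the data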;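 further: plate controls were neutral control median for no effect and positive control median for full effect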
3T3 cytotox: kills mouse NIH/3T3 fibroblasts; shares compounds with T cruzi growth-1; AID 651742; NIH/3T3 viability, CellTiter-Glo ATP luminescence, 90 h; 5,600 tested, 14% active; cytotoxicity (signal decrease), % at 8.35 µM;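 active means mean signal decrease across replicates above about 35% based on untreated-well scatter, with enough replicates individually passing, limit read from the data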;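 further: 0% = median of neutral control wells and 100% = median of positive control wells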
NIH3T3 tox 2: kills mouse NIH/3T3 fibroblasts; shares compounds with T cruzi growth-1; NIH/3T3 viability, CellTiter-Glo ATP luminescence, 90 h; inhibition, % at 24.9 µM; 5,600 tested, 56% active; AID 651744;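 active means mean loss of cell viability signal at or above a set limit, and enough replicates individually reaching it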;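 further: 0% = median of neutral control wells and 100% = median of positive control wells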
* = called active by the depositor; ? = inconclusive; . = no result shown. A selection: hits, their analogues and other compounds. The true share with any hit is near 5.8%.

SMILES	GASC1 inh	Pf Dd2 growth	T cruzi growth-1	IDH1 mut inh	T cruzi growth-2	T cruzi growth-3	3T3 cytotox	NIH3T3 tox 2
COC1CC(O[C@H]2CC[C@@]3(C)C(CCC4C3CC[C@]3(C)C(C5=CC(=O)OC5)CCC43O)C2)OC(C)C1OC1OC(COC2OC(CO)C(O)C(O)C2O)C(O)C(O)C1O (stereo partly specified)	.	.	.	0	.	.	.	.
O=C(Cc1ccncc1)N1CCCCN2[C@H](CO)[C@H](c3ccc(C#Cc4ccccc4F)cc3)[C@H]2C1	6	-38	?	.	104*	67	26	103*
CNCC(O)c1ccc(O)c(OC)c1 (stereo unspecified)	.	.	.	-1	.	.	.	.
COc1ccc(C#Cc2ccc([C@H]3[C@H]4CN(C(=O)Cc5ccccc5)CCCCN4[C@H]3CO)cc2)cc1	-2	-17	80	.	.	.	.	.
OC[C@H]1Nc2ccc(C#Cc3cccnc3)cc2[C@H]2NCC[C@H]21	2	-88*	.	.	.	.	.	.
C=CC1CN2CCC1CC2C(OC(=O)c1ccco1)c1ccnc2ccccc12 (stereo unspecified)	.	.	.	4	.	.	.	.
Cc1ccc(OC(=O)N(C)C[C@@H]2OCc3ccccc3-c3c(n(C)c4ccccc34)C(=O)N([C@@H](C)CO)C[C@H]2C)cc1	-3	-83*	.	.	.	.	.	.

Source: PubChem
